Experimental data reported in ChEMBL document CHEMBL1143227, “Design, synthesis, and in vitro activity of peptidomimetic inhibitors of myeloid differentiation factor 88” (J Med Chem, 2008).
Activity calls are given as the source filed them. The rule behind the calls is not given here.

Assays:
[1] = target: Myeloid differentiation primary response protein MyD88 (Homo sapiens) (UniProt Q99836); test: Inhibition of MyD88 homodimerization by yeast two-hybrid assay
In short: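 Yeast AH109 is cotransformed with AD-MyD88 and BD-MyD88, grown overnight at 30 °C in SGd/-Leu/-Trp, then diluted 1/20 into SGd/-Ade/-His/-Leu/-Trp with compound at a final 100 µM in oxygen-sensor plates. Growth at 30 °C is read by fluorescence (ex 485/em 630 nm, bottom read) every 90 min for 25 readings. Signal is normalized to initial well fluorescence, and growth curves are described by seven curve parameters.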

HeLa [2] = test: Inhibition of IL-1-alpha-induced NF-kappaB activation in human HeLa cells at 100 uM; assay type: functional
In short: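 HeLa cells are grown in EMEM with 2 mM glutamine, 1% nonessential amino acids, 7.5% FBS and pen/strep. They are seeded at 3 × 10⁵/well, left overnight, then switched to serum-free EMEM. Compound (DMSO, final 100 µM) is added for 6 h at 37 °C, then recombinant human IL-1 5 ng/mL for 30 min. Activated p65 in about 10 µg lysate protein is read by TransAM colorimetric ELISA (A450). % inhibition uses stimulated and unstimulated controls with and without compound.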

Mus musculus = test: Decrease in IL-1-beta-dependent IL6 production in mouse at 50 to 200 mg/kg; assay type: functional, organism-based
HeLa [3] = test: Toxicity against human HeLa cells at 4 uM by MTT assay; assay type: cell-based
HeLa [4] = test: Toxicity against human HeLa cells at 8 uM by MTT assay; assay type: cell-based
HeLa [5] = test: Toxicity against human HeLa cells at 10 uM by MTT assay; assay type: cell-based
HeLa [6] = test: Toxicity against human HeLa cells at 20 uM by MTT assay; assay type: cell-based
HeLa [7] = test: Inhibition of IL-1-alpha-induced NF-kappaB activation in human HeLa cells at 4 uM; assay type: functional
HeLa [8] = test: Inhibition of IL-1-alpha-induced NF-kappaB activation in human HeLa cells at 8 uM; assay type: functional
HeLa [9] = test: Inhibition of IL-1-alpha-induced NF-kappaB activation in human HeLa cells at 10 uM; assay type: functional
HeLa [10] = test: Inhibition of IL-1-alpha-induced NF-kappaB activation in human HeLa cells at 20 uM; assay type: functional

Myeloid differentiation primary response protein MyD88 (Homo sapiens), sequence (Q99836 whole entry): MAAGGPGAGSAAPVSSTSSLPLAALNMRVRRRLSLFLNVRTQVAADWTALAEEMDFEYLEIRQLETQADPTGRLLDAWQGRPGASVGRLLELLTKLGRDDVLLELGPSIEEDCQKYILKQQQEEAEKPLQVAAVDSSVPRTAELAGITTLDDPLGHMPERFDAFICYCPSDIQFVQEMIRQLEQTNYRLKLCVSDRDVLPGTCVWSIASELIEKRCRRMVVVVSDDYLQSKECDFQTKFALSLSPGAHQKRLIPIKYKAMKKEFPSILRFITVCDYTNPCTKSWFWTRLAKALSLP

| SMILES | Activity [1] | inhibition at 100 µM (HeLa [2]) [%] | also measured |
| --- | --- | --- | --- |
| NC(=O)[C@H]1CCS[C@@H]2C[C@]3(CCCN3C(=O)Cc3ccc(NC(=O)COc4ccc(Cl)cc4Cl)cc3)C(=O)N12 | Active | 26 | Activity (Mus musculus): Active |
| CC(C)(C)c1ccc(S(=O)(=O)/C=C/C#N)cc1 [BAY-11-7085] |  |  | Activity (HeLa [3]): 0%; Activity (HeLa [4]): 0%; Activity (HeLa [5]): 4%; Activity (HeLa [6]): 41%; inhibition at 4 µM (HeLa [7]): 0%; inhibition at 8 µM (HeLa [8]): 35%; inhibition at 10 µM (HeLa [9]): 44%; inhibition at 20 µM (HeLa [10]): 65% |
| NC(=O)CN1CCC[C@]2(CCCN2C(=O)CCNC(=O)c2ccc(NC(=O)Cc3cccc4ccccc34)cc2)C1=O | Active | 18 |  |
| CC(C)[C@H](NC(=O)CCc1ccccc1)C(=O)N1CCCC1 |  | 31 |  |
| NC(=O)[C@H]1CCS[C@@H]2C[C@]3(CCCN3C(=O)c3nc(NC(=O)COc4ccc(Cl)cc4)n[nH]3)C(=O)N12 | Active | 17 |  |
| Cc1cnc(C(=O)Nc2ccc(C(=O)NCCC(=O)N3CCC[C@]34C[C@H]3SCC[C@H](C(N)=O)N3C4=O)cc2)cn1 | Active | 23 |  |
| N=C(N)NCCCCNC(=O)c1ccc2cc(NC(=O)CN3C(=O)[C@@H]4C[C@@H](O)CN4C(=O)c4ccccc43)ccc2c1 | Active | 24 |  |
